Bridge positions count the residues as written; N and C are the ends. Square brackets hold non-standard residues; d marks the D form. Peptide text beside a SMILES is read from it. 2Nal = N[C@@H](Cc1ccc2ccccc2c1)C(=O)O; 3Pal = N[C@@H](Cc1cccnc1)C(=O)O; Tle = CC(C)(C)[C@H](N)C(=O)O
What was measured:
Somatostatin receptor = assay: Antagonism of in vitro SRIF inhibition of GH release in rat in vitro pituitary cell assay; format: functional, cell-based; settings: pituitary gland cell
Summary of the method: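 Dispersed adult male rat anterior pituitary cells (trypsin/DNase), about 200 000 cells/well, cultured 4–5 days at 37 °C. GH measured by double-antibody RIA. IC50 versus SRIF, mean ± SEM of n dose–response curves.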

[1] = target: Somatostatin receptor type 2 (Homo sapiens, UniProt P30874); assay: The compound was tested for binding affinity against human Somatostatin receptor type 2
Somatostatin receptor type 2, sequence (P30874 whole entry): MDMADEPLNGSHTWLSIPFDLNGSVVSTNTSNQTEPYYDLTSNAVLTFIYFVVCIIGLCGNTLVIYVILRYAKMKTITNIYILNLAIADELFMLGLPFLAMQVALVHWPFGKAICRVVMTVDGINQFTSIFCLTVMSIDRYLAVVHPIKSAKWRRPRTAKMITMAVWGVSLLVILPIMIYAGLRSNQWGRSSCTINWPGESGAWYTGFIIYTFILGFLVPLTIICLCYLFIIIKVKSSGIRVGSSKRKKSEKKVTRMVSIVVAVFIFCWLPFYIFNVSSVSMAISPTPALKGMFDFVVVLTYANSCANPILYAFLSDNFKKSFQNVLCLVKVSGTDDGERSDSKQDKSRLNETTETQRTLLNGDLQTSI
Summary of the method: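 Membranes from CHO-K1 cells transfected with the cloned human sst2. Incubated 30 min at 37 °C with 0.05 nM [125I]MK-678 in HEPES pH 7.4 with BSA, MgCl2, Trasylol, bacitracin and PMSF. Filtration on PEI-soaked GF/C filters. Nonspecific binding defined with 1.0 μM SRIF. Mean ± SEM; single values are from one experiment.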

[2] = target: Somatostatin receptor type 1 (Homo sapiens, UniProt P30872); assay: The compound was tested for binding affinity against human Somatostatin receptor type 1
Somatostatin receptor type 1, sequence (P30872 whole entry): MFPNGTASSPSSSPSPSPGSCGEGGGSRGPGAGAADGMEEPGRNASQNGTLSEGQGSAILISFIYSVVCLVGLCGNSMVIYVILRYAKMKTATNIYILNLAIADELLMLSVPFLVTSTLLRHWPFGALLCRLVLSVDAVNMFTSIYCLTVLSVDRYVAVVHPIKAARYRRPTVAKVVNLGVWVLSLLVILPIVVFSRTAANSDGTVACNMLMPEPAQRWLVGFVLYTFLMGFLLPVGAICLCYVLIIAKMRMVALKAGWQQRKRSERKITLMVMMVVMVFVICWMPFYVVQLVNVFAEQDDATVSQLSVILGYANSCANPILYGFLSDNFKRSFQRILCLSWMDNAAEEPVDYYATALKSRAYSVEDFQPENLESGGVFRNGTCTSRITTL
Summary of the method: (§1)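 Membranes from CHO-K1 cells transfected with the cloned human receptor. Terminated by filtration on PEI-soaked GF/C filters. Nonspecific binding defined with 1.0 μM SRIF. Mean ± SEM; single values are from one experiment.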

[3] = target: Somatostatin receptor type 4 (Homo sapiens, UniProt P31391); assay: The compound was tested for binding affinity against human Somatostatin receptor type 4
Somatostatin receptor type 4, sequence (P31391 whole entry): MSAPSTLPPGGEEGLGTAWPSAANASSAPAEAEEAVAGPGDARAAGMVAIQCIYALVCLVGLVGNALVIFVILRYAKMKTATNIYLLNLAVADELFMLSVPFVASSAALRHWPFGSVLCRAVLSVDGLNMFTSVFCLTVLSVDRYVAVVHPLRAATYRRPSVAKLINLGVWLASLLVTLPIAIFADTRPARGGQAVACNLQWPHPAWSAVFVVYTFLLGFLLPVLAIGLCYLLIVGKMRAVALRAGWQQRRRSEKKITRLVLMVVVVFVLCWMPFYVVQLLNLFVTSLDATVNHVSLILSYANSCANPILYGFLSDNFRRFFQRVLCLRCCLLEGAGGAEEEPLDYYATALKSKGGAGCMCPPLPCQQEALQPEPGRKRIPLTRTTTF
Summary of the method: (§2)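 CHO-K1 cells stably transfected (calcium phosphate) with cloned human sst3 or sst4. Membranes made in ice-cold 50 mM Tris-HCl, resuspended in 10 mM Tris-HCl, then incubated 30 min at 37 °C with 0.05 nM [125I]Tyr11-SRIF in HEPES pH 7.4 with BSA, MgCl2 and protease inhibitors. Filtered on GF/C; nonspecific binding with 1.0 µM SRIF. Mean ± SEM, or one experiment.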

[4] = target: Somatostatin receptor type 5 (Homo sapiens, UniProt P35346); assay: The compound was tested for binding affinity against human Somatostatin receptor type 5; summary of the method: as §1
Somatostatin receptor type 5, sequence (P35346 whole entry): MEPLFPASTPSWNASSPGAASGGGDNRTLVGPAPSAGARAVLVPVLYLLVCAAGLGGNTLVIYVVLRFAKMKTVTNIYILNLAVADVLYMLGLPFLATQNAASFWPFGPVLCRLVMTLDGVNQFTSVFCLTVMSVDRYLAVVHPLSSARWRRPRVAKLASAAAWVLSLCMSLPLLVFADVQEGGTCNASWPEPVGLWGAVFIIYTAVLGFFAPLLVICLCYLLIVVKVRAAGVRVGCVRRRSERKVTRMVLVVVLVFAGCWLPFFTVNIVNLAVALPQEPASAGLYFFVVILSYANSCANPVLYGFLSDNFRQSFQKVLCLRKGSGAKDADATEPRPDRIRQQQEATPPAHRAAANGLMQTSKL

[5] = target: Somatostatin receptor type 3 (Homo sapiens, UniProt P32745); assay: The compound was tested for binding affinity against human Somatostatin receptor type 3; summary of the method: as §2
Somatostatin receptor type 3, sequence (P32745 whole entry): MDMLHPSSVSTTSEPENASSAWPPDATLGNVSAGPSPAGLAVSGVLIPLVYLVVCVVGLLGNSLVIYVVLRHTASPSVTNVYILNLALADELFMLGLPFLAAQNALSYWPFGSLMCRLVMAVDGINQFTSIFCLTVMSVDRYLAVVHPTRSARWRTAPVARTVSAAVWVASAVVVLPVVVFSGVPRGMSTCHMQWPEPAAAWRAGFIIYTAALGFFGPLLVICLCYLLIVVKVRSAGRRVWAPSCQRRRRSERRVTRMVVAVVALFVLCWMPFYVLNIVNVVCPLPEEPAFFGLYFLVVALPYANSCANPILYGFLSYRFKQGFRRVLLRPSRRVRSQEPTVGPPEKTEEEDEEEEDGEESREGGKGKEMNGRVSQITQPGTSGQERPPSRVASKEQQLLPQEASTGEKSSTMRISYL

| Compound | IC50 (Somatostatin receptor) [nM] | Ki [1] [nM] | Ki [2] [nM] | Ki [3] [nM] | Ki [4] [nM] | Ki [5] [nM] |
| --- | --- | --- | --- | --- | --- | --- |
| CC(C)[C@H]1NC(=O)[C@H](CCCCN)NC(=O)[C@@H](Cc2c[nH]c3ccccc23)NC(=O)[C@H](Cc2c[nH]cn2)NC(=O)C(NC(=O)[C@@H](N)Cc2ccc(F)cc2)CSSCC(C(=O)N[C@@H](Cc2ccc(F)cc2)C(N)=O)NC1=O (stereo in doubt) | 105 |  |  |  |  |  |
| CC(C)[C@H]1NC(=O)[C@H](CCCCN)NC(=O)[C@@H](Cc2c[nH]c3ccccc23)NC(=O)[C@H](Cc2cccnc2)NC(=O)[C@@H](NC(=O)[C@@H](N)Cc2ccc(F)cc2)CSSC[C@H](C(=O)N[C@@H](Cc2ccc3ccccc3c2)C(N)=O)NC1=O | 6.5 |  |  |  |  |  |
| CC(C)[C@H]1NC(=O)[C@H](CCCCN)NC(=O)[C@@H](Cc2c[nH]c3ccccc23)NC(=O)[C@H](Cc2cccnc2)NC(=O)[C@@H](NC(=O)[C@@H](N)Cc2ccc(F)cc2)CSSC[C@H](C(=O)N[C@@H](Cc2ccc(F)cc2)C(N)=O)NC1=O | 87 |  |  |  |  |  |
| C[C@@H](O)[C@@H]1NC(=O)[C@H](CCCCN)NC(=O)[C@@H](Cc2c[nH]c3ccccc23)NC(=O)[C@H](Cc2ccccc2)NC(=O)[C@@H](NC(=O)[C@@H](N)Cc2ccc(Cl)cc2)CSSC[C@@H](C(=O)N[C@@H](Cc2ccc3ccccc3c2)C(N)=O)NC1=O | 1.4 |  |  |  |  |  |
| CC(C)(C)[C@@H]1NC(=O)[C@H](CCCCN)NC(=O)[C@@H](Cc2c[nH]c3ccccc23)NC(=O)[C@H](Cc2cccnc2)NC(=O)[C@H](NC(=O)[C@@H](N)Cc2c[nH]c3ccccc23)CSSC[C@@H](C(=O)N[C@@H](Cc2ccc3ccccc3c2)C(N)=O)NC1=O (H-W[dC][3Pal][dW]K[Tle]C[2Nal]-NH2; disulfide 2-7) |  | 84 | > 1000 | > 1000 | 2250 | 210 |
| CC(C)[C@@H]1NC(=O)[C@H](CCCCN)NC(=O)[C@@H](Cc2c[nH]c3ccccc23)NC(=O)[C@H](Cc2cccnc2)NC(=O)[C@H](NC(=O)[C@@H](N)Cc2ccc(C#N)cc2)CSSC[C@@H](C(=O)N[C@@H](Cc2ccc(C#N)cc2)C(N)=O)NC1=O |  | 99 | > 1000 | > 1000 | 304 | 103 |
| CC(C)C[C@@H]1NC(=O)[C@H](CCCCN)NC(=O)[C@@H](Cc2c[nH]c3ccccc23)NC(=O)[C@H](Cc2cccnc2)NC(=O)[C@H](NC(=O)[C@@H](N)Cc2ccc3ccccc3c2)CSSC[C@@H](C(=O)N[C@@H](Cc2ccc3ccccc3c2)C(N)=O)NC1=O |  | 543 | 415 | 728 | 968 | 243 |
| CC(C)[C@@H]1NC(=O)[C@H](CCCCN)NC(=O)[C@@H](Cc2c[nH]c3ccccc23)NC(=O)[C@H](Cc2cccnc2)NC(=O)[C@H](NC(=O)[C@@H](N)Cc2ccc3ccccc3c2)CSSC[C@@H](C(=O)N[C@@H](Cc2ccc(F)cc2)C(N)=O)NC1=O |  | 69 | 1060 | > 1000 | 376 | 166 |
| CC(C)[C@@H]1NC(=O)[C@H](CCCCN)NC(=O)[C@@H](Cc2c[nH]c3ccccc23)NC(=O)[C@H](Cc2cccnc2)NC(=O)[C@H](NC(=O)[C@H](N)Cc2ccc(F)cc2)CSSC[C@@H](C(=O)N[C@H](Cc2ccc(F)cc2)C(N)=O)NC1=O |  | 106 | > 1000 | > 1000 | 694 | 838 |
| CC(C)[C@H]1NC(=O)[C@H](CCCCN)NC(=O)[C@@H](Cc2c[nH]c3ccccc23)NC(=O)[C@H](Cc2c[nH]cn2)NC(=O)C(NC(=O)[C@@H](N)Cc2ccccc2F)CSSCC(C(=O)N[C@@H](Cc2ccccc2F)C(N)=O)NC1=O (stereo in doubt) |  | 176 | 37 | > 1000 | 972 | 382 |
| CC(C)[C@@H]1NC(=O)[C@H](CCCCN)NC(=O)[C@@H](Cc2c[nH]c3ccccc23)NC(=O)[C@H](Cc2cccnc2)NC(=O)[C@H](NC(=O)[C@@H](N)Cc2c(F)c(F)c(F)c(F)c2F)CSSC[C@@H](C(=O)N[C@@H](Cc2c(F)c(F)c(F)c(F)c2F)C(N)=O)NC1=O |  | 633 | 525 | 176 | 960 | 111 |
| CC(C)[C@@H]1NC(=O)[C@H](CCCCN)NC(=O)[C@@H](Cc2c[nH]c3ccccc23)NC(=O)[C@H](Cc2cccnc2)NC(=O)[C@H](NC(=O)[C@@H](N)Cc2ccc(Cl)cc2)CSSC[C@@H](C(=O)N[C@@H](Cc2ccc3ccccc3c2)C(N)=O)NC1=O |  | 25 | > 1000 | 1590 | 240 | 85 |
| CC(C)[C@@H]1NC(=O)[C@H](CCCCN)NC(=O)[C@@H](Cc2c[nH]c3ccccc23)NC(=O)[C@H](Cc2cccnc2)NC(=O)[C@H](NC(=O)[C@@H](N)Cc2cccc(F)c2)CSSC[C@@H](C(=O)N[C@@H](Cc2cccc(F)c2)C(N)=O)NC1=O |  | 117 | 82 | > 1000 | 748 | 495 |
| CC(C)[C@@H]1NC(=O)[C@H](CCCCN)NC(=O)[C@@H](Cc2c[nH]c3ccccc23)NC(=O)[C@H](Cc2cccnc2)NC(=O)[C@H](NC(=O)[C@@H](N)Cc2ccc(I)cc2)CSSC[C@@H](C(=O)N[C@@H](Cc2ccc(I)cc2)C(N)=O)NC1=O |  | 32 | 575 | 436 | 48 | 18 |

Second part, the molecule after the results:

| IC50 (Somatostatin receptor) [nM] | Ki [1] [nM] | Ki [2] [nM] | Ki [3] [nM] | Ki [4] [nM] | Ki [5] [nM] | Compound |
| --- | --- | --- | --- | --- | --- | --- |
| 150 |  |  |  |  |  | CC(C)[C@H]1NC(=O)[C@H](CCCCN)NC(=O)[C@@H](Cc2c[nH]c3ccccc23)NC(=O)[C@H](Cc2cccnc2)NC(=O)[C@@H](NC(=O)[C@@H](N)Cc2ccc3ccccc3c2)CSSC[C@H](C(=O)N[C@@H](Cc2ccc(F)cc2)C(N)=O)NC1=O |
| 3 |  |  |  |  |  | CC(C)[C@H]1NC(=O)[C@H](CCCCN)NC(=O)[C@@H](Cc2c[nH]c3ccccc23)NC(=O)[C@H](Cc2cccnc2)NC(=O)[C@@H](NC(=O)[C@@H](N)Cc2ccc(Cl)cc2)CSSC[C@H](C(=O)N[C@@H](Cc2ccc(Cl)cc2)C(N)=O)NC1=O |
|  | 56 | > 1000 | 2880 | 153 | 1190 | CC(C)(C)[C@@H]1NC(=O)[C@H](CCCCN)NC(=O)[C@@H](Cc2c[nH]c3ccccc23)NC(=O)[C@H](Cc2cccnc2)NC(=O)[C@H](NC(=O)[C@H](N)Cc2ccc(Cl)cc2)CSSC[C@@H](C(=O)N[C@H](Cc2ccc(Cl)cc2)C(N)=O)NC1=O |
|  | 81 | 348 | > 1000 | 524 | 171 | CC(C)[C@@H]1NC(=O)[C@H](CCCCN)NC(=O)[C@@H](Cc2c[nH]c3ccccc23)NC(=O)[C@H](Cc2cccnc2)NC(=O)[C@H](NC(=O)[C@@H](N)Cc2ccc3ccccc3c2)CSSC[C@@H](C(=O)N[C@@H](Cc2ccc3ccccc3c2)C(N)=O)NC1=O |
|  | 203 | 1200 | > 1000 | 1860 | 379 | C[C@@H]1NC(=O)[C@H](CCCCN)NC(=O)[C@@H](Cc2c[nH]c3ccccc23)NC(=O)[C@H](Cc2cccnc2)NC(=O)[C@H](NC(=O)[C@@H](N)Cc2ccc3ccccc3c2)CSSC[C@@H](C(=O)N[C@@H](Cc2ccc3ccccc3c2)C(N)=O)NC1=O |
|  | 37 | > 1000 | > 1000 | 725 | 1600 | CC(C)[C@@H]1NC(=O)[C@H](CCCCN)NC(=O)[C@@H](Cc2c[nH]c3ccccc23)NC(=O)[C@H](Cc2cccnc2)NC(=O)[C@H](NC(=O)[C@@H](N)Cc2ccc3ccccc3c2)CSSC[C@@H](C(=O)N[C@H](C(N)=O)C(c2ccccc2)c2ccccc2)NC1=O |
|  | > 1000 | 172 | 1040 | 847 | 152 | CC[C@H](C)[C@@H]1NC(=O)[C@H](CCCCN)NC(=O)[C@@H](Cc2c[nH]c3ccccc23)NC(=O)[C@H](Cc2cccnc2)NC(=O)[C@H](NC(=O)[C@@H](N)Cc2ccc3ccccc3c2)CSSC[C@@H](C(=O)N[C@@H](Cc2ccc3ccccc3c2)C(N)=O)NC1=O (H-[2Nal][dC][3Pal][dW]KIC[2Nal]-NH2; disulfide 2-7) |
|  | 35 | > 1000 | 145 | 631 | 371 | CC(C)(C)[C@@H]1NC(=O)[C@H](CCCCN)NC(=O)[C@@H](Cc2c[nH]c3ccccc23)NC(=O)[C@H](Cc2cccnc2)NC(=O)[C@H](NC(=O)[C@@H](N)Cc2ccc3ccccc3c2)CSSC[C@@H](C(=O)N[C@@H](Cc2ccc3ccccc3c2)C(N)=O)NC1=O (H-[2Nal][dC][3Pal][dW]K[Tle]C[2Nal]-NH2; disulfide 2-7) |
|  | 16 | 374 | 3310 | 66 | 57 | CC(C)[C@@H]1NC(=O)[C@H](CCCCN)NC(=O)[C@@H](Cc2c[nH]c3ccccc23)NC(=O)[C@H](Cc2cccnc2)NC(=O)[C@H](NC(=O)[C@@H](N)Cc2ccc(Br)cc2)CSSC[C@@H](C(=O)N[C@@H](Cc2ccc(Br)cc2)C(N)=O)NC1=O |
|  | 637 | 69 | > 1000 | 926 | 124 | CC(C)[C@H]1NC(=O)[C@H](CCCCN)NC(=O)[C@@H](Cc2c[nH]c3ccccc23)NC(=O)[C@H](Cc2c[nH]cn2)NC(=O)C(NC(=O)[C@@H](N)Cc2c(F)c(F)c(F)c(F)c2F)CSSCC(C(=O)N[C@@H](Cc2c(F)c(F)c(F)c(F)c2F)C(N)=O)NC1=O (stereo in doubt) |

From ChEMBL document CHEMBL1132220 (J Med Chem, 1999)
